How the values were obtained:
[1] = molecular target: human TRPC6 (hTRPC6-WT) (Homo sapiens, UniProt Q9Y210); assay: whole-cell patch-clamp, hTRPC6-WT expressed in HEK293 cells; type: cell-based
Outline: (§1)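 Transiently transfected HEK293 cells expressing mouse or human TRPC6 WT, or sequence-verified mouse point mutants, recorded 24–48 h post-transfection. Conventional whole-cell clamp at −60 mV and 23 °C, gap-free; test compound applied by Y-tube. Pipette: CsCl/HEPES/BAPTA, 400 nM free Ca2+, pH 7.2. Bath: NaCl-based, 2 mM CaCl2, pH 7.4. EC50 from Hill fit of concentration–current data. Mutant screen used current ratios (10/5 μM or 3/1 μM). At least 3 transfection batches.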

[2] = molecular target: mTRPC6 mutant ^mK675R (Mus musculus, UniProt Q61143, K675R); assay: whole-cell patch-clamp, mTRPC6 mutant K675R; type: cell-based
Outline: as §1

[3] = molecular target: mTRPC6 mutant ^mN701Q (Mus musculus, UniProt Q61143, N701Q); assay: whole-cell patch-clamp, mTRPC6 mutant N701Q; type: cell-based
Outline: as §1

[4] = molecular target: mTRPC6 mutant ^mK697R (Mus musculus, UniProt Q61143, K697R); assay: whole-cell patch-clamp, mTRPC6 mutant K697R; type: cell-based
Outline: as §1

[5] = molecular target: mTRPC6 mutant ^mF640W (Mus musculus, UniProt Q61143, F640W); assay: whole-cell patch-clamp, mTRPC6 mutant F640W; type: cell-based
Outline: as §1

[6] = test system: mTRPC6 mutant ^mF490W; assay: whole-cell patch-clamp, mTRPC6 mutant F490W; type: cell-based, mouse; conditions: ^mF490W (S1 pocket)
Outline: as §1

[7] = test system: mTRPC6 mutant ^mY657W; assay: whole-cell patch-clamp, mTRPC6 mutant Y657W; type: cell-based, mouse; conditions: ^mY657W (S1 pocket)
Outline: as §1

[8] = test system: mTRPC6 mutant ^mV687L; assay: whole-cell patch-clamp, mTRPC6 mutant V687L; type: cell-based, mouse; conditions: ^mV687L (S3 pocket)
Outline: as §1

[9] = molecular target: mTRPC6 mutant ^mL684V (Mus musculus, UniProt Q61143, L684V); assay: whole-cell patch-clamp, mTRPC6 mutant L684V; type: cell-based; conditions: ^mL684V (S3 pocket)
Outline: as §1

[10] = molecular target: mTRPC6 mutant ^mS685T (Mus musculus, UniProt Q61143, S685T); assay: whole-cell patch-clamp, mTRPC6 mutant S685T; type: cell-based; conditions: ^mS685T (S3 pocket)
Outline: as §1

[11] = molecular target: mTRPC6 mutant ^mF678W (Mus musculus, UniProt Q61143, F678W); assay: whole-cell patch-clamp, mTRPC6 mutant F678W; type: cell-based; conditions: saturated agonist
Outline: as §1

[12] = molecular target: mTRPC6 mutant ^mW679F (Mus musculus, UniProt Q61143, W679F); assay: whole-cell patch-clamp, mTRPC6 mutant W679F; type: cell-based; conditions: saturated agonist
Outline: as §1

[13] = molecular target: mTRPC6 mutant ^mF674A (Mus musculus, UniProt Q61143, F674A); assay: whole-cell patch-clamp, mTRPC6 mutant F674A; type: cell-based; conditions: saturated agonist
Outline: as §1

[14] = molecular target: mTRPC6 mutant ^mY704A (Mus musculus, UniProt Q61143, Y704A); assay: whole-cell patch-clamp, mTRPC6 mutant Y704A; type: cell-based; conditions: saturated agonist
Outline: as §1

[15] = molecular target: hTRPC6 mutant ^hE672C (Homo sapiens, UniProt Q9Y210, E672C); assay: whole-cell patch-clamp, hTRPC6 mutant E672C; type: cell-based
[16] = molecular target: hTRPC6 mutant ^hE673D (Homo sapiens, UniProt Q9Y210, E673D); assay: whole-cell patch-clamp, hTRPC6 mutant E673D; type: cell-based
[17] = molecular target: hTRPC6 mutant ^hN702Q (Homo sapiens, UniProt Q9Y210, N702Q); assay: whole-cell patch-clamp, hTRPC6 mutant N702Q; type: cell-based
[18] = molecular target: T1, TRPC6 (Mus musculus, UniProt Q61143); assay: macro-patch recordings in outside-out and inside-out configurations; type: cell-based
T1 sequence (Q61143 1-930): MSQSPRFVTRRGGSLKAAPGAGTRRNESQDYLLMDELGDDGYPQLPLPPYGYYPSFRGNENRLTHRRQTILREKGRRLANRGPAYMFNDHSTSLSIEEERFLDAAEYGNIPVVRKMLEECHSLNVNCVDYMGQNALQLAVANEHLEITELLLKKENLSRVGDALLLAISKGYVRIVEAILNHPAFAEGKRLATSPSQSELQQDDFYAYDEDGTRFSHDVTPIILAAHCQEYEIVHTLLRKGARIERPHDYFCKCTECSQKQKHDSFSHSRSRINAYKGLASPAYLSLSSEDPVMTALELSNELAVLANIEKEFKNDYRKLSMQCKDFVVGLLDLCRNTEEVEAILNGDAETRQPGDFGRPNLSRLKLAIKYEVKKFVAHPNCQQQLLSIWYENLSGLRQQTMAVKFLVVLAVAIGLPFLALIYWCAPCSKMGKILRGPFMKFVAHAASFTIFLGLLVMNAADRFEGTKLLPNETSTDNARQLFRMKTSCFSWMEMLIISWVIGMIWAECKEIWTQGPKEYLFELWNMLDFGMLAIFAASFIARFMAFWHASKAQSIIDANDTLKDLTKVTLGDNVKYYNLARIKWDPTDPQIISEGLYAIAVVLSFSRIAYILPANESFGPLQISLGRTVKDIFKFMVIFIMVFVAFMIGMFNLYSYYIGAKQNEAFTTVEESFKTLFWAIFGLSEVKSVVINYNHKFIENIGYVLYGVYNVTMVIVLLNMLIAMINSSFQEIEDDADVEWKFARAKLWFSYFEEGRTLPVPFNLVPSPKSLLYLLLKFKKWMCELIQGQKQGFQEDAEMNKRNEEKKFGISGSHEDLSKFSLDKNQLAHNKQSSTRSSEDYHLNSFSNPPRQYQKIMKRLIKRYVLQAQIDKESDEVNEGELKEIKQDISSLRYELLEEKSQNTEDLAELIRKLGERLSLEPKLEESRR
Outline: (§2)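 Excised outside-out or inside-out patches (macro-patch or single-channel) from transfected HEK293 cells, 24–48 h post-transfection, 23 °C. Polished borosilicate pipettes of 8–12 MΩ; holding potential −60 mV. Same solutions as whole-cell recordings (CsCl-based internal, 400 nM free Ca2+, pH 7.2; NaCl-based external, pH 7.4). Sampled at 50 kHz, 2 kHz filter, low-pass 300 Hz; unitary current and conductance measured.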

[19] = molecular target: mTRPC6^N701Q (Mus musculus, UniProt Q61143, N701Q); assay: single-channel outside-out recording, mTRPC6 N701Q; type: cell-based; conditions: 100 μM agonist, −60 mV
Outline: as §2

[20] = molecular target: mTRPC6^W679F (Mus musculus, UniProt Q61143, W679F); assay: single-channel outside-out recording, mTRPC6 W679F; type: cell-based; conditions: 100 μM agonist, −60 mV
Outline: as §2

mTRPC6 mutant ^mK675R, sequence (Q61143 whole entry K675R): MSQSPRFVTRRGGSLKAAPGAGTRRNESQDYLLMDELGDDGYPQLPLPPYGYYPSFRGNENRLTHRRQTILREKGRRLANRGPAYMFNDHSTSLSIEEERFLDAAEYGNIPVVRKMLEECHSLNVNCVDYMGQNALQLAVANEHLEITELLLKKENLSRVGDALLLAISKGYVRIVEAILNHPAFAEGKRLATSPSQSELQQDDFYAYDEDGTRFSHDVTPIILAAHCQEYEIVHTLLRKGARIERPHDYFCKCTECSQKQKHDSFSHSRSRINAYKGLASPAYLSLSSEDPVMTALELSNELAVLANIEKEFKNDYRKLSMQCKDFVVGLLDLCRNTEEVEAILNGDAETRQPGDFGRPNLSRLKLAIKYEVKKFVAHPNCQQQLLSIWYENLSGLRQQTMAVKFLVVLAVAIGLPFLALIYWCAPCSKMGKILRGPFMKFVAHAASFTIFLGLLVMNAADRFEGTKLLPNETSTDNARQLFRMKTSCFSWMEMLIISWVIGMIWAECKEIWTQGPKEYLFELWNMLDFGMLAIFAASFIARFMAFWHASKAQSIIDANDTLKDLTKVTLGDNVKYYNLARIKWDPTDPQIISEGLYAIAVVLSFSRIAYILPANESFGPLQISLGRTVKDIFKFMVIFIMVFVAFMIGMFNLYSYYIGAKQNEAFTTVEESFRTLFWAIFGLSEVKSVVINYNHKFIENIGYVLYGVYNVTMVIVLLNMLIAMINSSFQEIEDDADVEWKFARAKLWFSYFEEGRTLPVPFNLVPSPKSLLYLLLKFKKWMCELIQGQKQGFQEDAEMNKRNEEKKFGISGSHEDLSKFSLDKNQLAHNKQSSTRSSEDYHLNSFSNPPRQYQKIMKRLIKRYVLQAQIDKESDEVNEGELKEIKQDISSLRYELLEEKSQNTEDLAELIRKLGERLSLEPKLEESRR
mTRPC6 mutant ^mN701Q, sequence (Q61143 whole entry N701Q): as the sequence (Q61143 whole entry K675R) above, with R675K, N701Q counted along it
mTRPC6 mutant ^mK697R, sequence (Q61143 whole entry K697R): as the sequence (Q61143 whole entry K675R) above, with R675K, K697R counted along it
mTRPC6 mutant ^mF678W, sequence (Q61143 whole entry F678W): as the sequence (Q61143 whole entry K675R) above, with R675K, F678W counted along it
hTRPC6 mutant ^hN702Q, sequence (Q9Y210 whole entry N702Q): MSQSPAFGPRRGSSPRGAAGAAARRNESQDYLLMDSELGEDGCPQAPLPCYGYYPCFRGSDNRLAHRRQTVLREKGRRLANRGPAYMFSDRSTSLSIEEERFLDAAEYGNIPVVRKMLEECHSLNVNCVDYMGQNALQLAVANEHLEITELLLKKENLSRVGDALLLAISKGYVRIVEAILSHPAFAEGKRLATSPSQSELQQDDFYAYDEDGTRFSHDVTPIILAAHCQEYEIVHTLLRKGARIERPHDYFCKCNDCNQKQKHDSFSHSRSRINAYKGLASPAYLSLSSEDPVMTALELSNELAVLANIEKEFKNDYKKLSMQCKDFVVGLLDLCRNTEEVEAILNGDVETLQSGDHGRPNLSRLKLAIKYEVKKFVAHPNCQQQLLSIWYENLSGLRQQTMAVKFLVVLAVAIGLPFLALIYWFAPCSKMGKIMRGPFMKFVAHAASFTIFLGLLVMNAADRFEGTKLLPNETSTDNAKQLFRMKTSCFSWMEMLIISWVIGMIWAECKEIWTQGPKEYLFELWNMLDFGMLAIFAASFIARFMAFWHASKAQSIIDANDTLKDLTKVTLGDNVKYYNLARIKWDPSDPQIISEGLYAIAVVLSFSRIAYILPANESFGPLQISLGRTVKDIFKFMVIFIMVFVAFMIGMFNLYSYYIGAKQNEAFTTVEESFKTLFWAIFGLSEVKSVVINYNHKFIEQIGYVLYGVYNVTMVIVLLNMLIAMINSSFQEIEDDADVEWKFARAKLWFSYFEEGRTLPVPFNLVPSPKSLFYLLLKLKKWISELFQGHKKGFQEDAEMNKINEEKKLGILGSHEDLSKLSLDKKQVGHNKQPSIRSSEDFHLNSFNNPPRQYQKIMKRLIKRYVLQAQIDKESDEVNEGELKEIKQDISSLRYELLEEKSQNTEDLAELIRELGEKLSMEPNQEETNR
human TRPC6 (hTRPC6-WT), sequence (Q9Y210 whole entry): as the sequence (Q9Y210 whole entry N702Q) above, with Q702N counted along it
mTRPC6 mutant ^mS685T, sequence (Q61143 whole entry S685T): as the sequence (Q61143 whole entry K675R) above, with R675K, S685T counted along it
mTRPC6 mutant ^mF674A, sequence (Q61143 whole entry F674A): as the sequence (Q61143 whole entry K675R) above, with F674A, R675K counted along it
hTRPC6 mutant ^hE673D, sequence (Q9Y210 whole entry E673D): as the sequence (Q9Y210 whole entry N702Q) above, with E673D, Q702N counted along it
mTRPC6^N701Q, sequence (Q61143 whole entry N701Q): as the sequence (Q61143 whole entry K675R) above, with R675K, N701Q counted along it
hTRPC6 mutant ^hE672C, sequence (Q9Y210 whole entry E672C): as the sequence (Q9Y210 whole entry N702Q) above, with E672C, Q702N counted along it
mTRPC6 mutant ^mW679F, sequence (Q61143 whole entry W679F): as the sequence (Q61143 whole entry K675R) above, with R675K, W679F counted along it
mTRPC6^W679F, sequence (Q61143 whole entry W679F): as the sequence (Q61143 whole entry K675R) above, with R675K, W679F counted along it
mTRPC6 mutant ^mY704A, sequence (Q61143 whole entry Y704A): as the sequence (Q61143 whole entry K675R) above, with R675K, Y704A counted along it
mTRPC6 mutant ^mL684V, sequence (Q61143 whole entry L684V): as the sequence (Q61143 whole entry K675R) above, with R675K, L684V counted along it
mTRPC6 mutant ^mF640W, sequence (Q61143 whole entry F640W): as the sequence (Q61143 whole entry K675R) above, with F640W, R675K counted along it

CCOC(=O)N1CCC(c2cc(O)n3nc(C)c(-c4ccc(F)cc4)c3n2)CC1 [M085, Ethyl 4-(3-(4-fluorophenyl)-7-hydroxy-2-methylpyrazolo[1,5-a]pyrimidin-5-yl)piperidine-1-carboxylate]
EC50 [1]: 2.94 ± 0.7 µM
EC50 [2]: 6.9 ± 2.36 µM
Imax (maximal current density) ([2]; ^mK675R, 100 μM agonist): 8.26 ± 0.62 pA/pF
EC50 [3]: 55.7 ± 15.2 µM
Imax (maximal current density) ([3]; ^mN701Q, 100 μM agonist): 2.11 ± 1.04 pA/pF
EC50 [4]: 14.1 ± 1.95 µM
Imax (maximal current density) ([4]; ^mK697R, 100 μM agonist): 25.58 ± 1.86 pA/pF
EC50 [5]: 0.84 ± 0.27 µM
ratio of M085 activation current I10 μM/I5 μM [6]: 1.91 ± 0.12
ratio of M085 activation current I10 μM/I5 μM [7]: 1.68 ± 0.24
ratio of M085 activation current I10 μM/I5 μM [8]: 1.13 ± 0.26
agonistic effect [9]: loss of agonistic effect
agonistic effect [10]: loss of agonistic effect
agonist-induced current (channel function) [11]: complete loss of function
agonist-induced current (channel function) [12]: complete loss of function
agonist-induced current [13]: disappearance
agonist-induced current [14]: disappearance
EC50 [15]: 50.2 ± 6.65 µM
EC50 [16]: 22.1 ± 5.46 µM
EC50 [17]: 54.5 ± 6.53 µM
current in inside-out configuration ([18]; 100 μM agonist, inside-out macro-patch): no currents were recorded
current in outside-out configuration ([18]; 100 μM agonist, outside-out macro-patch): could be recorded
cell membrane permeability ([18]; implied from inside-out/outside-out recordings): relatively low
unit current [19]: about 1.1 pA
unit current [20]: did not record unit currents

Reference: publication PMC8458982 (The Journal of Biological Chemistry, 2021)
